Test [1] has as its system HL-60. The experiment in a line: (§1) Differentiating activity of compound in HL60 cells at conc 1 ug/mL. Format: functional, Homo sapiens. In short, it runs like this: (§2)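 10⁶ HL-60 cells were exposed to compound for 6 days, then resuspended in RPMI-1640 with 20% FBS and 2 mM L-glutamine. An equal volume of fresh NBT solution (2 mg/mL, with PMA 200 ng/mL in PBS pH 7.2) was added and incubated 40 min at 37 °C with shaking. Cells were chilled, pelleted and resuspended. Formazan-positive cells were counted by hemocytometer (≥200 cells scored). Untreated cultures served as controls.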

Test [2] concerns HL-60. The experiment in a line: The cytotoxic activity in HL-60 cells. In kind it is functional, cell-based. Particulars: Homo sapiens. Summed up:
(§3)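 HL-60 cells from ATCC. Each well received 7.5 × 10⁴ cells plus test compound. Cells grew for 72 h at 37 °C in humidified, CO₂-controlled air, with growth linear over this period. Cells were then counted in a Coulter counter. IC50 is the concentration that cut cell number by 50%.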

Test [3] relates to HL-60. The test is described as follows: (§4) Differentiating activity of compound in HL60 cells at conc 4 ug/mL. Format: functional, Homo sapiens. In short, it runs like this: as §2
Test [4] has as its system HL-60. The experiment in a line: Differentiating activity of compound in HL60 cells at conc 0.5 ug/mL. Format: functional, Homo sapiens. In short, it runs like this:
as §2

Test [5] has as its system HL-60. The test is described as follows: Differentiating activity of compound in HL60 cells at conc 2 ug/mL. Format: functional, Homo sapiens. Summed up:
as §2

In test [6] the test system is HL-60. The experiment in a line: Differentiating activity of compound in HL60 cells at conc 0.05 ug/mL. Format: functional, Homo sapiens. Summed up:
as §2

Test [7] deals with HL-60. The test is described as follows: Differentiating activity of compound in HL60 cells at conc 0.2 ug/mL. Format: functional, Homo sapiens. In short, it runs like this:
as §2

Test [8] has as its system HL-60. Described as §4. In kind it is functional, Homo sapiens. In short, it runs like this: (§5)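 HL-60 (ATCC) cells exposed to compound for 6 days; 10⁶ cells resuspended in 1 mL RPMI-1640 with 20% FBS and 2 mM L-glutamine, mixed with 1 mL fresh NBT (2 mg/mL) containing PMA 200 ng/mL in PBS pH 7.2, 40 min at 37 °C shaking, ice-stopped, pelleted. Formazan-positive cells counted by hemocytometer light microscopy, ≥200 cells scored; value = % NBT-positive cells.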
This is another data set of the same source.

Test [9] concerns HL-60. The test is described as §1. Format: functional, Homo sapiens. In short, it runs like this:
as §5
The source holds these as a separate data set.

Test [10] has as its system HL-60. The test is described as follows: Differentiating activity of compound in HL60 cells at conc 1.4 ug/mL. Format: functional, Homo sapiens.
Test [11] has as its system HL-60. The test is described as follows: Differentiating activity of compound in HL60 cells at conc 2.8 ug/mL. In kind it is functional, Homo sapiens.
Test [12] has as its system HL-60. The test is described as follows: Differentiating activity of compound in HL60 cells at conc 5.6 ug/mL. In kind it is functional, Homo sapiens.
The test system of test [13] is HL-60. The experiment in a line: Differentiating activity of compound in HL60 cells at conc 10 ug/mL. In kind it is functional, Homo sapiens. In short, it runs like this: as §2
Test [14] has as its system HL-60. The experiment in a line: Differentiating activity of compound in HL60 cells at conc 50 ug/mL. Format: functional, Homo sapiens. Summed up:
as §2

Test [15] has as its system HL-60. The experiment in a line: Differentiating activity of compound in HL60 cells at conc 0.08 ug/mL. In kind it is functional, Homo sapiens. In short, it runs like this: as §2
The subject of test [16] is HL-60. The experiment in a line: Differentiating activity of compound in HL60 cells at conc 0.32 ug/mL. Format: functional, Homo sapiens. In short, it runs like this:
as §2

Test [17] has as its system HL-60. The test is described as follows: Cytotoxic activity in HL-60 cells. Format: functional, cell-based. Particulars: Homo sapiens. Summed up:
as §3

Test [18] relates to HL-60. The test is described as follows: Differentiating activity of compound in HL60 cells at conc 0.0003 ug/mL. Format: functional, Homo sapiens.
Test [19] relates to HL-60. The experiment in a line: Differentiating activity of compound in HL60 cells at conc 0.003 ug/mL. Format: functional, Homo sapiens.
For test [20], the system named is HL-60. The experiment in a line: Differentiating activity of compound in HL60 cells at conc 0.03 ug/mL. Format: functional, Homo sapiens.
Test [21] deals with HL-60. The experiment in a line: Differentiating activity of compound in HL60 cells at conc 0.4 ug/mL. Format: functional, Homo sapiens. In short, it runs like this:
as §2

The subject of test [22] is HL-60. The test is described as follows: Differentiating activity of compound in HL60 cells at conc 0.016 ug/mL. Format: functional, Homo sapiens. In short, it runs like this: as §2

The source of these data is ChEMBL document CHEMBL1130401, “Retinoic acid conjugates as potential antitumor agents: synthesis and biological activity of conjugates with Ara-A, Ara-C, 3(2H)-furanone, and aniline mustard moieties” (J Med Chem, 1997).

Converted amounts (≈) assume the structure as drawn.

With `CC1=C(/C=C/C(C)=C/C=C/C(C)=C/C(=O)NCCCNC(=O)/C=C(C)/C=C/C=C(C)/C=C/C2=C(C)CCCC2(C)C)C(C)(C)CCC1`, the NBT positive cells stood at 33% in the test on HL-60 [1] and 65% in the test with HL-60 [3]. In addition, the midpoint of inhibition in the test with HL-60 [2], the IC50, lay at 3.71 µg/mL (≈ 5.81 µM).
For `CC1=C(/C=C/C(C)=C/C=C/C(C)=C/C(=O)Nc2ncnc3c2ncn3[C@@H]2O[C@@H]3CO[Si](C(C)C)(C(C)C)O[Si](C(C)C)(C(C)C)OC3[C@@H]2O)C(C)(C)CCC1` (some centres not stated), the NBT positive cells in the test on HL-60 [4] and in the test with HL-60 [5] was 31% in each case. Moreover, 2.08 µg/mL (≈ 2.63 µM) corresponded to half-maximal inhibition in the test with HL-60 [2] (IC50).
Take `CC1=C(/C=C/C(C)=C/C=C/C(C)=C/C(=O)Nc2ncnc3c2ncn3[C@@H]2O[C@H](CO)C(O)[C@@H]2O)C(C)(C)CCC1` (some centres not stated): the NBT positive cells in the test on HL-60 [6] is listed as 41%; with HL-60 [7] it was 46%. Also, the IC50 in the test with HL-60 [2] is less than 0.32 µg/mL.
Turning to `CC1=C(/C=C/C(C)=C/C=C/C(C)=C/C(=O)Nc2ccc(N(CCCl)CCCl)cc2)C(C)(C)CCC1`, the NBT positive cells stood at 43% in the test on HL-60 [8] and 24% with HL-60 [9]. Further, inhibition with HL-60 [2] was half-maximal at 3.7 µg/mL (≈ 7.18 µM) (IC50).
With `CC1=C(/C=C/C(C)=C/C=C/C(C)=C/C(=O)O[C@H]2C(O)[C@@H](CO)O[C@H]2n2cnc3c(N)ncnc32)C(C)(C)CCC1` (some centres not stated), the NBT positive cells in the test with HL-60 [4] turned out to be 34%; with HL-60 [5] it was 36%. The molecule also yielded a half-maximal inhibitory concentration (IC50) with HL-60 [2] of 1.96 µg/mL (≈ 3.57 µM).
With `C[S+](C)[O-]` [DIMETHYL SULFOXIDE], the figures for the NBT positive cells with HL-60 [10], in the test with HL-60 [11] and in the test on HL-60 [12] were 12%, 28% and 53%, respectively.
For the molecule `Nc1ncnc2c1ncn2[C@@H]1O[C@H](CO)[C@@H](O)[C@@H]1O` [VIDARABINE], the figures for the NBT positive cells with HL-60 [13] and with HL-60 [14] were 9% and 12%, respectively. The molecule further gave an IC50 in the test on HL-60 [2] of 20.9 µg/mL (≈ 78.2 µM).
For the molecule `CC1=C(/C=C/C(C)=C/C=C/C(C)=C/C(=O)OC/C=C(\C)C2=CC(=O)C(C)(C)O2)C(C)(C)CCC1`, the NBT positive cells amounted to 33% in the test on HL-60 [15] and 34% with HL-60 [16]. Moreover, the IC50 in the test on HL-60 [2] is less than 0.32 µg/mL.
On to `CC1=C(/C=C/C(C)=C/C=C/C(C)=C/C(=O)Nc2ccn([C@@H]3O[C@@H]4CO[Si](C(C)C)(C(C)C)O[Si](C(C)C)(C(C)C)OC4[C@@H]3O)c(=O)n2)C(C)(C)CCC1` (some centres not stated), for which the NBT positive cells came to 44% in the test with HL-60 [6] and 54% with HL-60 [7]. In addition, in the test on HL-60 [17], the IC50 is less than 0.32 µg/mL.
Turning to `CC1=C(/C=C/C(C)=C/C=C/C(C)=C/C(=O)O)C(C)(C)CCC1` [TRETINOIN], the NBT positive cells is 34% in the test on HL-60 [18], 67% in the test with HL-60 [19] and 89% in the test with HL-60 [20].
Take `CC1=C(/C=C/C(C)=C/C=C/C(C)=C/C(=O)Nc2ccn([C@@H]3O[C@H](CO)C(O)[C@@H]3O)c(=O)n2)C(C)(C)CCC1` (some centres not stated): the NBT positive cells is recorded as 29% in the test with HL-60 [15] and 37% with HL-60 [16]. The IC50 in the test with HL-60 [2] was less than 0.32 µg/mL.
For the molecule `Nc1ccn([C@@H]2O[C@H](CO)[C@@H](O)[C@@H]2O)c(=O)n1` [CYTARABINE], the NBT positive cells with HL-60 [15] turned out to be 5%; with HL-60 [21] it was 20%; with HL-60 [22], 8%. In the test with HL-60 [2], this molecule had an IC50 of 0.029 µg/mL (≈ 0.119 µM).

The IC50 is the concentration needed to halve the response being measured. Low readings indicate greater potency, high ones weaker potency.
